Measured values reported in ChEMBL document CHEMBL4373712, “Bioactivatable Pseudotripeptidization of Cyclic Dipeptides To Increase the Affinity toward Oligopeptide Transporter 1 for Enhanced Oral Absorption: An Application to Cyclo(l-Hyp-l-Ser) (JBP485)” (J Med Chem, 2019).

Key:
[1] = Ratio of half-life in pH 7.2 phosphate buffer to half-life in Sprague-Dawley rat plasma; type: ADME
[2] = Half life in pH 4.5 acetate buffer at 5 mM by HPLC analysis; type: physicochemical
Procedure, shortened: (§1)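 Compound at 5 mM in 0.1 M HCl, pH 4.5 acetate buffer, pH 5.8/6.8/7.2 phosphate buffers, SGF (pH 1.2) and SIF (pH 6.8), prepared per Chinese Pharmacopoeia. Samples taken at 0-20 h and analyzed by HPLC-UV. k = 2.303×slope of log C versus time; t1/2 = 0.693/k.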

[3] = Terminal half-life in Sprague-Dawley rat assessed as JBP485 level at 12 mg/kg equiv of JBP485 administered orally by UPLC-MS/MS analysis; type: ADME, organism-based; conditions: in vivo, po
Procedure, shortened: (§2)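 Fasted male SD rats (200–250 g), oral 12 mg/kg (prodrugs calculated as JBP485). Jugular blood 0.083–10 h, centrifuged, plasma JBP485 by UPLC-MS/MS; n=6.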

[4] = Ratio of half-life in pH 7.2 phosphate buffer to half-life in Sprague-Dawley rat intestinal homogenates; type: ADME, tissue-based; conditions: tissue homogenate
[5] = AUC (0 to t) in Sprague-Dawley rat assessed as JBP485 level at 12 mg/kg equiv of JBP485 administered orally by UPLC-MS/MS analysis; type: ADME, organism-based; conditions: in vivo, po
Procedure, shortened: (§3)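 Male SD rats, 200-250 g, fasted 12 h with water, n=6. Oral dose of 12 mg/kg as JBP485 equivalent; dose-effect arms at 12 and 100 mg/kg. JBP485 given iv at 6 mg/kg as the reference. Jugular blood taken at 0.083-10 h. Plasma JBP485 by UPLC-MS/MS. Absolute F = (AUCpo×Div)/(AUCiv×Dpo)×100%, using AUC0-t.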

[6] = Apparent permeability across human Caco2 cells at 0.5 mM measured after 5 to 60 mins by UPLC-MS/MS analysis; type: ADME, cell-based; conditions: caco-2, 500 µM
Procedure, shortened: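 Caco-2 cells grown on 0.4 µm transwell inserts; monolayers used only with TEER >300 Ω/cm². Compound at 0.5 mM in apical pH 6.0 HBSS, basolateral pH 7.4 HBSS, 37 °C. Basolateral samples taken at 5, 15, 30, 45 and 60 min. Quantified by UPLC-MS/MS; Papp from steady-state flux, area and initial donor concentration. Three repeats.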

[7] = Half life in 0.1 M HCl at 5 mM by HPLC analysis; type: physicochemical; procedure, shortened: as §1
[8] = Oral bioavailability in Sprague-Dawley rat assessed as JBP485 level at 12 mg/kg equiv of JBP485 by UPLC-MS/MS analysis; type: ADME, organism-based; conditions: in vivo; procedure, shortened: as §3
[9] = Half life in pH 5.8 phosphate buffer at 5 mM by HPLC analysis; type: physicochemical; procedure, shortened: as §1
[10] = Half life in pH 7.2 phosphate buffer at 5 mM by HPLC analysis; type: physicochemical; procedure, shortened: as §1
[11] = Half life in pH 6.8 simulated intestinal fluid at 5 mM by HPLC analysis; type: ADME; procedure, shortened: as §1
[12] = Half life in Sprague-Dawley rat liver homogenates at 5 mM by HPLC analysis; type: ADME, tissue-based
Procedure, shortened: (§4)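 Jejunum and liver homogenates from male SD rats in pH 7.4 PBS, adjusted to 200 µg/mL protein, and rat plasma. Each incubated with compound at 5 mM at 37 °C.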

[13] = Tmax in Sprague-Dawley rat assessed as JBP485 level at 12 mg/kg equiv of JBP485 administered orally by UPLC-MS/MS analysis; type: ADME, organism-based; conditions: in vivo, po; procedure, shortened: as §2
[14] = Ratio of half-life in pH 7.2 phosphate buffer to half-life in Sprague-Dawley rat liver homogenates; type: ADME, tissue-based; conditions: tissue homogenate
[15] = Half life in Sprague-Dawley rat plasma at 5 mM by HPLC analysis; type: ADME, cell-free; procedure, shortened: as §4
[16] = Half life in Sprague-Dawley rat intestinal homogenates at 5 mM by HPLC analysis; type: ADME, tissue-based, Intestine; procedure, shortened: as §4
[17] = Half life in pH 1.2 simulated gastric fluid at 5 mM by HPLC analysis; type: ADME; procedure, shortened: as §1
[18] = Half life in pH 6.8 phosphate buffer at 5 mM by HPLC analysis; type: physicochemical; procedure, shortened: as §1
[19] = Cmax in Sprague-Dawley rat assessed as JBP485 level at 12 mg/kg equiv of JBP485 administered orally by UPLC-MS/MS analysis; type: ADME, organism-based; parameters: dose 12 mg/kg, route oral; conditions: in vivo, po; procedure, shortened: as §3
[20] = substrate: O=C1N[C@@H](CO)C(=O)N2C[C@H](O)C[C@@H]12; test: (§5) Substrate activity at PEPT1 in human Caco2 cells assessed as Km measured after 10 mins by Eadie-Hofstee plot analysis; type: ADME, cell-based
Procedure, shortened: (§6)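 Caco-2 uptake at 0.2–5 mM compound for 10 min at 37 °C, cells washed ice-cold and lysed, drug quantified by UPLC-MS/MS and normalised to protein. Km from Eadie–Hofstee plot; n=3.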

[21] = substrate: [H][C@@]12C[C@@H](O)CN1C(=O)[C@H](COC(=O)[C@@H](N)C(C)C)NC2=O; test: as §5; type: ADME, cell-based; procedure, shortened: as §6
[22] = substrate: O=C(O)[C@H](CO)NC(=O)[C@@H]1C[C@@H](O)CN1; test: as §5; type: ADME, cell-based; procedure, shortened: as §6

Ratio [1] | half-life at 5000 µM [2] [h] | beta t1/2 [3] [h] | Ratio [4] | AUCt [5] [nM/ml.hr] | Papp [6] | half-life at 5000 µM [7] [h] | F [8] [%] | half-life at 5000 µM [9] [h] | half-life at 5000 µM [10] [h] | half-life at 5000 µM [11] [h] | half-life at 5000 µM [12] [h] | Tmax [13] [h] | Ratio [14] | half-life at 5000 µM [15] [h] | half-life at 5000 µM [16] [h] | half-life at 5000 µM [17] [h] | half-life at 5000 µM [18] [h] | Cmax [19] [µM] | Molecule | also measured
3 to 35 | > 20 | 2.51 | 3 to 35 | 139.78 | Permeable | > 20 | 36 | > 20 | 11.6 | 11.1 | 2.1 | 0.41 | 3 to 35 | 6.1 | 0.9 | > 20 | 11.4 | 98.3 | CC(C)[C@H](N)C(=O)O[C@@H]1C[C@H]2C(=O)N[C@@H](CO)C(=O)N2C1 | 
3 to 35 | > 20 | 2.38 | 3 to 35 | 33.9 |  | > 20 | 8.7 | 8.2 | 2.3 | 2.8 | 0.16 | 1 | 3 to 35 | 0.29 | < 0.083 | > 20 | 2.6 | 10.7 | N[C@@H](Cc1ccccc1)C(=O)OC[C@@H]1NC(=O)[C@@H]2C[C@@H](O)CN2C1=O | 
3 to 35 | > 20 | 2.23 | 3 to 35 | 28.75 |  | > 20 | 7.4 | 14.7 | 1.9 | 2.4 | 0.16 | 1.3 | 3 to 35 | 0.32 | < 0.083 | > 20 | 2.6 | 8.95 | CC(C)C[C@H](N)C(=O)OC[C@@H]1NC(=O)[C@@H]2C[C@@H](O)CN2C1=O | 
3 to 35 | > 20 | 0.9 | 3 to 35 | 122.65 | Permeable | > 20 | 31.6 | > 20 | 9.6 | 10.9 | 4.8 | 0.9 | 3 to 35 | 4 | 0.8 | > 20 | 11.6 | 41.8 | CCC(C)[C@H](N)C(=O)OC[C@@H]1NC(=O)[C@@H]2C[C@@H](O)CN2C1=O (some centres not stated) | 
 |  |  |  |  |  |  |  |  |  |  |  |  |  |  |  |  |  |  | Solute carrier family 15 member 1 (Homo sapiens) (protein) MGMSKSHSFFGYPLSIFFIVVNEFCERFSYYGMRAILILYFTNFISWDDNLSTAIYHTFVALCYLTPILGALIADSWLGKFKTIVSLSIVYTIGQAVTSVSSINDLTDHNHDGTPDSLPVHVVLSLIGLALIALGTGGIKPCVSAFGGDQFEEGQEKQRNRFFSIFYLAINAGSLLSTIITPMLRVQQCGIHSKQACYPLAFGVPAALMAVALIVFVLGSGMYKKFKPQGNIMGKVAKCIGFAIKNRFRHRSKAFPKREHWLDWAKEKYDERLISQIKMVTRVMFLYIPLPMFWALFDQQGSRWTLQATTMSGKIGALEIQPDQMQTVNAILIVIMVPIFDAVLYPLIAKCGFNFTSLKKMAVGMVLASMAFVVAAIVQVEIDKTLPVFPKGNEVQIKVLNIGNNTMNISLPGEMVTLGPMSQTNAFMTFDVNKLTRINISSPGSPVTAVTDDFKQGQRHTLLVWAPNHYQVVKDGLNQKPEKGENGIRFVNTFNELITITMSGKVYANISSYNASTYQFFPSGIKGFTISSTEIPPQCQPNFNTFYLEFGSAYTYIVQRKNDSCPEVKVFEDISANTVNMALQIPQYFLLTCGEVVFSVTGLEFSYSQAPSNMKSVLQAGWLLTVAVGNIIVLIVAGAGQFSKQWAEYILFAALLLVVCVIFAIMARFYTYINPAEIEAQFDEDEKKNRLEKSNPYFMSGANSQKQM | Km [20]: 2530 µM; Km [21]: 860 µM; Km [22]: 650 µM
